Molecules are shown by their SMILES.

From ChEMBL document CHEMBL1154438, “Synthesis, spectral studies and antiamoebic activity of new 1-N-substituted thiocarbamoyl-3-phenyl-2-pyrazolines” (Eur J Med Chem, 2009) come the findings set out here.

In this experiment the test system is Entamoeba histolytica. The experiment in a line: Antiamoebic activity against Entamoeba histolytica HM-1:IMSS after 72 hrs by microdilution assay. Type of experiment: functional, organism-based. The essentials: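 E. histolytica trophozoites grown in TYIS-33 medium; compounds dissolved in DMSO and diluted in medium to a 1 mg/mL stock, then two-fold serial dilutions in wells. Inoculum 1.7 × 10⁴ organisms/well, gassed with nitrogen, 37 °C for 72 h. Cells methanol-fixed and eosin-stained, dye released with 0.1 N NaOH, OD 490 nm read. Percent inhibition versus log dose, IC50 from linear regression.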
Molecule `CN(Cc1ccccc1)C(=S)N1CCC(c2cccc(Cl)c2)=N1` yielded an IC50 of 2.91 µM. The figure for `S=C(N1CCCC1)N1CCC(c2cccc(Cl)c2)=N1` is 2.31 µM; for `CN(Cc1ccccc1)C(=S)N1CCC(c2cccc(Br)c2)=N1` it is 4.44 µM. To `S=C(N1CCCCCC1)N1CCC(c2ccccc2)=N1` belongs 4.39 µM; to `S=C(N1CCCCCC1)N1CCC(c2cccc(Br)c2)=N1`, 1.09 µM.

In the case of `S=C(N1CCCCCC1)N1CCC(c2cccc(Cl)c2)=N1`, the IC50 came out at 0.89 µM. To `CN(C(=S)N1CCC(c2cccc(Br)c2)=N1)C1CCCCC1` belongs 5.25 µM; to `CN(C(=S)N1CCC(c2cccc(Cl)c2)=N1)C1CCCCC1`, 3.71 µM; to `S=C(N1CCC(c2ccccc2)=N1)N1CCCc2ccccc21`, 6.19 µM.

Consider `S=C(N1CCC(c2cccc(Cl)c2)=N1)N1CCCc2ccccc21`, for which the midpoint of inhibition, the IC50, lay at 1.77 µM.

As for `Cc1ccccc1NC(=S)N1CCC(c2ccccc2)=N1`, the IC50 is 4.78 µM. To `Cc1ccccc1NC(=S)N1CCC(c2cccc(Br)c2)=N1` belongs 3.82 µM.

Take `S=C(N1CCCC1)N1CCC(c2ccccc2)=N1`: it took 3.73 µM to reach half-maximal inhibition (IC50). Consider `Cc1ccccc1NC(=S)N1CCC(c2cccc(Cl)c2)=N1`, for which the IC50 was determined as 1.68 µM. This IC50 lies about 2.2-fold lower than the previous one. `Cc1cccc(NC(=S)N2CCC(c3ccccc3)=N2)c1` came in with an IC50 of 5.01 µM. The figure for `Cc1cccc(NC(=S)N2CCC(c3cccc(Br)c3)=N2)c1` is 3.35 µM; for `Cc1cccc(NC(=S)N2CCC(c3cccc(Cl)c3)=N2)c1` it is 2.81 µM. For the molecule `Cc1ccc(NC(=S)N2CCC(c3cccc(Br)c3)=N2)cc1`, the half-inhibitory concentration (IC50) came out at 5.33 µM.

`Cc1ccc(NC(=S)N2CCC(c3cccc(Cl)c3)=N2)cc1` displayed an IC50 of 2.4 µM. This IC50 is about 2.2-fold lower than that of the molecule before. To `Fc1ccc(NC(=S)N2CCC(c3ccccc3)=N2)c(F)c1` belongs 1.76 µM. To `Fc1ccc(NC(=S)N2CCC(c3cccc(Cl)c3)=N2)c(F)c1` belongs 0.51 µM; to `S=C(NC1C2CC3CC(C2)CC1C3)N1CCC(c2ccccc2)=N1` (stereo not given), 1.79 µM; to `S=C(NC1C2CC3CC(C2)CC1C3)N1CCC(c2cccc(Br)c2)=N1` (stereo not given), 0.58 µM. To `CN(C(=S)N1CCC(c2ccccc2)=N1)C1CCCCC1` belongs 5.94 µM; to `CN(Cc1ccccc1)C(=S)N1CCC(c2ccccc2)=N1`, 7.31 µM. In turn, `S=C(N1CCCC1)N1CCC(c2cccc(Br)c2)=N1` returned an IC50 of 2.82 µM. To `S=C(NC1C2CC3CC(C2)CC1C3)N1CCC(c2cccc(Cl)c2)=N1` (stereo not given) belongs 0.47 µM; to `S=C(N1CCC(c2cccc(Br)c2)=N1)N1CCCc2ccccc21`, 2.78 µM; to `Fc1ccc(NC(=S)N2CCC(c3cccc(Br)c3)=N2)c(F)c1`, 0.67 µM. The figure for `Cc1ccc(NC(=S)N2CCC(c3ccccc3)=N2)cc1` is 9.56 µM.
